This is an account of results in ChEMBL document CHEMBL3817726, “Chemically Diverse Group I p21-Activated Kinase (PAK) Inhibitors Impart Acute Cardiovascular Toxicity with a Narrow Therapeutic Window” (J Med Chem, 2016).

Structures are written as SMILES. ≈ marks a conversion by molar mass, not a printed value.

Data set [1] is described as follows: Lipophilicity, log D of the compound at pH 7.4. Format: physicochemical. As to conditions: buffer.
The target of data set [2] is Serine/threonine-protein kinase PAK 2 (Homo sapiens, UniProt Q13177). Nature of the data set: Inhibition of human recombinant PAK2 assessed as phosphorylation of coumarin labeled FRET peptide substrate at Ser/Thr19 preincubated for 10 mins followed by ATP addition measured after 60 mins by Z'-LYTE assay.
Data set [3] is described as follows: Fraction unbound in mouse plasma at 25 to 150 mg/kg, ip. Format: ADME, organism-based.
The nature of data set [4]: Apparent permeability across apical to basolateral side in MDCK cells at 10 uM after 60 mins. The data set is classed as ADME, cell-based, Canis lupus familiaris. As to conditions: dog.
Data set [5] is described as follows: Cmax associated with acute adverse effect in mouse at 25 to 150 mg/kg, ip. The data set is classed as ADME, organism-based. The note with it: in vivo.
Data set [6] concerns the target Serine/threonine-protein kinase PAK 1/PAK 2 (Homo sapiens, UniProt Q13177+Q13153). Description: Inhibition of PAK1/2 in human EBC1 cells assessed as phosphorylation of MEK1 at serine 298 after 2 hrs by HTRF assay. The data set is classed as cell-based.
Data set [7] deals with Mus musculus. Nature of the data set: fCmax associated with acute adverse effect in mouse at 25 to 150 mg/kg, ip. The data set is classed as ADME, organism-based. As to conditions: in vivo.
Data set [8] can be described thus: Efflux ratio of permeability across basolateral to apical side over apical to basolateral side in MDCK cells at 10 uM after 60 mins. The note with it: dog. The data set is classed as ADME, cell-based, Canis lupus familiaris.
For data set [9], the target named is Serine/threonine-protein kinase PAK 1 (Homo sapiens, UniProt Q13153). Description: Inhibition of human recombinant N-terminal 6-His-tagged PAK1 kinase domain (249 to 545 residues) expressed in Escherichia coli BL21(DE3) assessed as phosphorylation of coumarin labeled FRET peptide substrate at Ser/Thr19 preincubated for 10 mins followed by ATP addition measured after 60 mins by Z'-LYTE assay.

A short description of data set [10]: Ratio of fCmax associated with acute adverse effect in mouse at 25 to 150 mg/kg, ip to IC50 for PAK1/2-mediated phosphorylation of MEK1 at serine 298 in human EBC1 cells.
Data set [11] in a line: Kinetic solubility of the compound at pH 7.4. As to conditions: buffer, read-out: Kinetic_solubility. The data set is classed as physicochemical.
The species entered for a further data set is Homo sapiens. Nature of the data set: Selectivity for human recombinant N-terminal 6-His-tagged PAK1 kinase domain (249 to 545 residues) over LCK (unknown origin).
Data set [12] deals with Mus musculus. Nature of the data set: Toxicity in mouse assessed as mortality at 25 mg/kg, po after 2 hrs. The note with it: in vivo. Format: organism-based. In a few lines:
(§1)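 Mouse tolerability study at multiple oral doses, with lethality and clinical signs monitored after dosing. Plasma drug concentrations were measured, and the minimum unbound concentration linked to adverse effects was compared with the cellular pMEK S298 IC₅₀.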

Data set [13] is described as follows: Plasma concentration in mouse at 12.5 mg/kg, po at 0.5 hrs. Format: ADME, organism-based.
The nature of data set [14]: Cmax associated with acute adverse effect in mouse at 12.5 to 25 mg/kg, po. Format: ADME, organism-based. As to conditions: in vivo. In a few lines: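 Mouse tolerability studies tested multiple doses, given orally or intraperitoneally. Plasma drug concentrations were measured, including at a 15 min time point. The minimum concentration associated with adverse clinical signs or death was taken as the adverse Cmax and was converted to an unbound value.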

Data set [15] in a line: Fraction unbound in mouse plasma at 12.5 to 25 mg/kg, po. Format: ADME, organism-based.
Data set [16] has as its system Mus musculus. Nature of the data set: fCmax associated with acute adverse effect in mouse at 12.5 to 25 mg/kg, po. Format: ADME, organism-based. As to conditions: in vivo. In a few lines: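 Mouse tolerability studies at multiple doses, oral or intraperitoneal. Minimum unbound plasma concentration associated with adverse effects (total Cmax converted to unbound) compared with IC50 for inhibition of MEK1 S298 phosphorylation in cells.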

Data set [17] in a line: Plasma concentration in mouse at 25 mg/kg, po at 0.25 hrs.
Data set [18] is described as follows: Ratio of fCmax associated with acute adverse effect in mouse at 12.5 to 25 mg/kg, po to IC50 for PAK1/2-mediated phosphorylation of MEK1 at serine 298 in human EBC1 cells. In a few lines:
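Mice were dosed at multiple levels, orally or intraperitoneally, and monitored for acute adverse signs. The minimum unbound plasma Cmax associated with adverse effects was converted from total drug concentration and compared with the cellular IC50 for phospho-MEK1 S298 inhibition.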

For data set [19], the system named is Mus musculus. Description: Toxicity in mouse assessed as mortality at 12.5 mg/kg, po after 0.25 hrs. As to conditions: in vivo. The data set is classed as organism-based.
Data set [20] can be described thus: Plasma concentration in mouse at 25 mg/kg, po at 15 mins. Format: ADME, organism-based.
Data set [21] has as its system Mus musculus. Description: Toxicity in mouse assessed as mortality at 12.5 mg/kg, po after 0.5 hrs. As to conditions: in vivo. The data set is classed as organism-based. In a few lines: as §1
The next data set has as its system Plasma. Nature of the data set: Unbound drug concentration in mouse plasma at 25 mg/kg, po at 0.25 hrs. As to conditions: in vivo.

Serine/threonine-protein kinase PAK 2, sequence (Q13177 whole entry): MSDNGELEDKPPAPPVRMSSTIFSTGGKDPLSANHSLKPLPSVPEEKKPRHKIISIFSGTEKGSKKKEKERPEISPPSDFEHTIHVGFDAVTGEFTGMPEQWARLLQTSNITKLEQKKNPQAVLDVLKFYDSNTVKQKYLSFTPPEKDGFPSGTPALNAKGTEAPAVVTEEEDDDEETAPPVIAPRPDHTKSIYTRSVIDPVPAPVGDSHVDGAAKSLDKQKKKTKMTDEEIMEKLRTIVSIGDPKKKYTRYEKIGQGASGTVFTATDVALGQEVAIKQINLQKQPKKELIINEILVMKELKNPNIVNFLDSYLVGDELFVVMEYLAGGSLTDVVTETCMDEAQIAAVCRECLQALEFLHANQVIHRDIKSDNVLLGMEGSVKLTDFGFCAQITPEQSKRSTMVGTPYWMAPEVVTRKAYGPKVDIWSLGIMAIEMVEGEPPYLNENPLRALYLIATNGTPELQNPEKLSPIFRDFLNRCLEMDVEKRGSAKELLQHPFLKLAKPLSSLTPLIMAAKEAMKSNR
Serine/threonine-protein kinase PAK 1, sequence (Q13153 whole entry, the tested form may be a part): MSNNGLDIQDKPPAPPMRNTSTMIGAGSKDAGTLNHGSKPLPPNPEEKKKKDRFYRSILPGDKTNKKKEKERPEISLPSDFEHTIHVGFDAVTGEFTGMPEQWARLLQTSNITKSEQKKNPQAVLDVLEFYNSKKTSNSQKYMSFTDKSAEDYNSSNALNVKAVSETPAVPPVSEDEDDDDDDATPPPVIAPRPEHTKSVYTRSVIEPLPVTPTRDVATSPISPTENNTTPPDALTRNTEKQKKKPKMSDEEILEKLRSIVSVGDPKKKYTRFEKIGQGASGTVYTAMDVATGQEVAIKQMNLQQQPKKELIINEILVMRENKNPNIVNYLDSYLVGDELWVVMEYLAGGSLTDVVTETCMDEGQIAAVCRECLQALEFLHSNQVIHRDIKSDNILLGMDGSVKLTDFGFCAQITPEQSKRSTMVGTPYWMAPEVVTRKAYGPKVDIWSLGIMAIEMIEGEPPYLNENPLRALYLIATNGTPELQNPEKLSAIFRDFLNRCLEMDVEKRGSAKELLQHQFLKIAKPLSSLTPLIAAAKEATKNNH

As to `CCn1c(=O)c(-c2ccc(-n3cccc(C)c3=O)cc2Cl)cc2cnc(NC3COC3)nc21`, in data set [1], the logD turned out to be 2.5. In addition, the results for the Ki in [2] and in data set [9] were 21 nM and 6.3 nM, respectively. Besides, the fraction unbound in [3] was 0.006. Besides, the Papp A→B at 1 h, 10 µM in data set [4] came out at 37 ×10⁻⁶ cm/s. The Cmax in data set [5] amounted to 41000 nM. Besides, the IC50 in data set [6] worked out at 150 nM. Moreover, the fCmax with Mus musculus [7] stood at 0.24 µM. Moreover, the efflux ratio at 1 h, 10 µM in [8] was 0.4. Also, the Ratio in data set [10] was determined as 1. For the same compound, the solubility kinetic in data set [11] is 2.6 µM (≈ 1.21 µg/mL). For the same compound, in the data set filed under Homo sapiens, the Selectivity ratio was found to be 123.
Compound `CNc1ncc2cc(-c3ccc(-n4cccc(C)c4=O)cc3Cl)c(=O)n(CCC3(F)CN(C)C3)c2n1` registered a log distribution coefficient (logD) in data set [1] of 1.8. Also, the Ki in data set [2] turned out to be 2 nM; in data set [9], 0.95 nM. Also, the Activity entry in the data set with Mus musculus [12], in the data set on Mus musculus [19] and with Mus musculus [21] was “Toxic” throughout. The concentration at 0.5 h in data set [13] turned out to be 1890 nM. The compound also had a Cmax in [14] of 2800 nM. The apical-to-basolateral permeability (Papp A→B) at 1 h, 10 µM in [4] was determined as 6.9 ×10⁻⁶ cm/s. Besides, the fraction unbound in data set [15] is 0.032. In addition, the IC50 in data set [6] is 33 nM. The fCmax in the data set on Mus musculus [16] came out at 0.088 µM. Also, the concentration at 0.25 h in [17] was 2240 nM; in data set [20], 2800 nM. Moreover, the Ratio in data set [18] is listed as 1. Also, the efflux ratio at 1 h, 10 µM in data set [8] was 2. Further, the solubility kinetic in [11] stood at 117 µM (≈ 59.6 µg/mL). Moreover, the “Cp(f)” value in the data set with Plasma is reported as 88 nM. The Selectivity ratio in the data set filed under Homo sapiens was found to be 57.
